Source: ChEMBL document CHEMBL1833790, “N-(2-{3-[3,5-bis(trifluoromethyl)phenyl]ureido}ethyl)-glycyrrhetinamide (6b): a novel anticancer glycyrrhetinic acid derivative that targets the proteasome and displays anti-kinase activity” (J Med Chem, 2011)
Calls of active or inactive are those of the source. The calls are words filed in the database; no cut-off is given here.

Key:
[1] = test system: U-373MG ATCC; assay: Activation of chymotrypsin-like activity of 20S proteasome in human U373 cells at 25 uM after 2 days by bioluminescence assay; format: cell-based
Method in brief: (§1)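 Chymotrypsin-like site, substrate Suc-LLVY-Glo. U373 cells were seeded at 5000 cells/mL for 48 h and exposed two days. After a PBS wash and 0.025% digitonin permeabilisation, Proteasome-Glo reagent was added. Bioluminescence was read after 10 min dark incubation. Triplicates, normalised by a concurrent MTT viability assay run in identical conditions.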

[2] = test system: A549; assay: Growth inhibition in apoptosis-resistant human A549 after 3 days by MTT assay; format: functional; conditions: A549, 72 h
Method in brief: (§2)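 Cells grown in RPMI with 10% heat-inactivated FCS, 4 mM glutamine, gentamicin and penicillin–streptomycin. Drug exposure 3 days, growth read by MTT colorimetric assay. Nine concentrations from 0.01 to 100 μM in semilog steps, six replicates each; IC50 derived per cell line.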

[3] = Growth inhibition in apoptosis-resistant human U373 after 3 days by MTT assay; format: functional, U-373MG ATCC; conditions: U373 MG, 72 h; method in brief: as §2
[4] = test system: SK-MEL-28; assay: Growth inhibition in apoptosis-resistant human SK-MEL-28 after 3 days by MTT assay; format: functional; conditions: SK-MEL-28, 72 h; method in brief: as §2
[5] = test system: MCF7; assay: Growth inhibition in apoptosis-sensitive human MCF7 after 3 days by MTT assay; format: functional; conditions: MCF7, 72 h; method in brief: as §2
[6] = Chemical stability of the compound in MEM cell culture medium after 7 days by HPLC analysis; format: physicochemical; conditions: read-out: Stability
Method in brief: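 Compound incubated in MEM culture medium at 37 °C for 7 days, then analysed by HPLC on RX-C8 (5 μm) column with MeOH–water 90:10 (0.1% TFA), diode-array detection. Expressed as % of incubated compound recovered.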

[7] = test system: U-373MG ATCC; assay: Inhibition of trypsin-like activity of 20S proteasome in human U373 cells at 25 uM after 2 days by bioluminescence assay; format: cell-based
Method in brief: (§3)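 U373 GBM cells seeded at 5000 cells/mL and grown 48 h, then treated for two days. Cells washed in PBS and permeabilised with 0.025% digitonin. Proteasome-Glo reagent added with Suc-LLVY-Glo (chymotrypsin-like), Z-LRR-Glo (trypsin-like) or Z-nLPnLD-Glo (caspase-like) substrate. Luminescence read after 10 min in the dark and normalised to a parallel MTT viability assay; triplicates. MG-132 at 0.5 μM used as reference.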

[8] = test system: Hs 683; assay: Growth inhibition in apoptosis-sensitive human Hs683 after 3 days by MTT assay; format: functional; conditions: Hs 683, 72 h; method in brief: as §2
[9] = test system: PC-3; assay: Growth inhibition in apoptosis-sensitive human PC3 after 3 days by MTT assay; format: functional; conditions: PC-3, 72 h; method in brief: as §2
[10] = test system: B16-F10; assay: Growth inhibition in mouse B16F10 after 3 days by MTT assay; format: functional; conditions: B16-F10, 72 h; method in brief: as §2
[11] = target: T1, Peroxisome proliferator-activated receptor gamma (Homo sapiens) (UniProt P37231); assay: Inhibition of PPARgamma activity in human U373 cells at 25 uM after 6 hrs by spectrophotometric analysis relative to control; format: cell-based; conditions: U-373MG ATCC
T1 sequence (whole entry): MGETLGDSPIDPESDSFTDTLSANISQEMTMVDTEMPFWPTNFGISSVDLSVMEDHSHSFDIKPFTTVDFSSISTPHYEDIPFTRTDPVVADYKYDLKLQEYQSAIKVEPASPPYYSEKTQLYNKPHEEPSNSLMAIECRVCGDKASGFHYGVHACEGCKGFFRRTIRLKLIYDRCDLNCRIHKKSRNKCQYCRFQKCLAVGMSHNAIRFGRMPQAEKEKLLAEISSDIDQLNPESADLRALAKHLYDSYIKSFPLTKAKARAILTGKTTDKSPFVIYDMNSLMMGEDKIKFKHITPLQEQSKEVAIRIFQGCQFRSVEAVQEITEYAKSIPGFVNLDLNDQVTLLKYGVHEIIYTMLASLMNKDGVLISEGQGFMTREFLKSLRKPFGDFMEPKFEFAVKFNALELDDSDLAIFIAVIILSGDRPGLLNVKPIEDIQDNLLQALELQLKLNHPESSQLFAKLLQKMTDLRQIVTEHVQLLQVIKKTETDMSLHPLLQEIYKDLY
Method in brief: (§4)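 Human U373 glioblastoma cells exposed to compound for 6 h, then detached with trypsin. Nuclear extracts prepared by hypotonic lysis with Nonidet P-40 and extraction buffer with protease inhibitor, clarified at 14 000 g, 4 °C. Extracts bound overnight at 4 °C in a PPAR-γ transcription factor ELISA kit, with primary antibody then HRP anti-rabbit. Absorbance read at 450 nm; triplicates, mean ± SD versus control.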

[12] = test system: U-373MG ATCC; assay: Activation of caspase-like activity of 20S proteasome in human U373 cells at 25 uM after 2 days by bioluminescence assay; format: cell-based
Method in brief: (§5)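 Caspase-like site, substrate Z-nLPnLD-Glo. U373 cells were plated at 5000 cells/mL for 48 h, then treated two days. Cells were PBS-washed and permeabilised with 0.025% digitonin before Proteasome-Glo reagent was added. Luminescence was read after 10 min in the dark. Triplicates, normalised to a parallel MTT viability assay under identical conditions.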

[13] = test system: T98G; assay: Growth inhibition in apoptosis-resistant human T98G after 3 days by MTT assay; format: functional; conditions: 72 h; method in brief: as §2
[14] = test system: U-373MG ATCC; assay: Activation of caspase-like activity of 20S proteasome in human U373 cells at 80 uM after 2 days by bioluminescence assay; format: cell-based; method in brief: as §5
[15] = target: T1, Peroxisome proliferator-activated receptor gamma (Homo sapiens); assay: Inhibition of PPARgamma activity in human U373 cells at 80 uM after 6 hrs by spectrophotometric analysis relative to control; format: cell-based; conditions: U-373MG ATCC; method in brief: as §4
[16] = test system: U-373MG ATCC; assay: Inhibition of trypsin-like activity of 20S proteasome in human U373 cells at 80 uM after 2 days by bioluminescence assay; format: cell-based; method in brief: as §3
[17] = test system: U-373MG ATCC; assay: Activation of chymotrypsin-like activity of 20S proteasome in human U373 cells at 80 uM after 2 days by bioluminescence assay; format: cell-based; method in brief: as §1
[18] = target: T1, Peroxisome proliferator-activated receptor gamma (Homo sapiens); assay: Inhibition of PPARgamma activity in human U373 cells at 70 uM after 6 hrs by spectrophotometric analysis relative to control; format: cell-based; conditions: U-373MG ATCC; method in brief: as §4
[19] = test system: U-373MG ATCC; assay: Inhibition of trypsin-like activity of 20S proteasome in human U373 cells at 70 uM after 2 days by bioluminescence assay; format: cell-based; method in brief: as §3
[20] = test system: U-373MG ATCC; assay: Activation of chymotrypsin-like activity of 20S proteasome in human U373 cells at 70 uM after 2 days by bioluminescence assay; format: cell-based; method in brief: as §1
[21] = test system: U-373MG ATCC; assay: Activation of caspase-like activity of 20S proteasome in human U373 cells at 70 uM after 2 days by bioluminescence assay; format: cell-based; method in brief: as §5
[22] = test system: U-373MG ATCC; assay: Activation of chymotrypsin-like activity of human proteasome in U373 at 60 uM after 2 days by bioluminescence assay; format: cell-based; method in brief: as §1
[23] = test system: U-373MG ATCC; assay: Activation of caspase-like activity of 20S proteasome in human U373 cells at 60 uM after 2 days by bioluminescence assay; format: cell-based; method in brief: as §5
[24] = target: T1, Peroxisome proliferator-activated receptor gamma (Homo sapiens); assay: Inhibition of PPARgamma activity in human U373 cells at 60 uM after 6 hrs by spectrophotometric analysis relative to control; format: cell-based; conditions: U-373MG ATCC; method in brief: as §4
[25] = test system: U-373MG ATCC; assay: Inhibition of trypsin-like activity of 20S proteasome in human U373 cells at 60 uM after 2 days by bioluminescence assay; format: cell-based; method in brief: as §3
[26] = test system: U-373MG ATCC; assay: Inhibition of trypsin-like activity of 20S proteasome in human U373 cells at 30 uM after 2 days by bioluminescence assay; format: cell-based; method in brief: as §3
[27] = test system: U-373MG ATCC; assay: Activation of caspase-like activity of 20S proteasome in human U373 cells at 30 uM after 2 days by bioluminescence assay; format: cell-based; method in brief: as §5
[28] = test system: U-373MG ATCC; assay: Activation of chymotrypsin-like activity of 20S proteasome in human U373 cells at 30 uM after 2 days by bioluminescence assay; format: cell-based; method in brief: as §1
[29] = target: T1, Peroxisome proliferator-activated receptor gamma (Homo sapiens); assay: Inhibition of PPARgamma activity in human U373 cells at 30 uM after 6 hrs by spectrophotometric analysis relative to control; format: cell-based; conditions: U-373MG ATCC; method in brief: as §4

Row | Structure (SMILES) | GI50 [2] | GI50 [4] | GI50 [5] | remaining at 168 h [6] | GI50 [9] | GI50 [10] | GI50 [3] | GI50 [8] | GI50 [13] | also measured
1 | COc1ccc(CCNC(=O)[C@@]2(C)CC[C@]3(C)CC[C@]4(C)C(=CC(=O)[C@@H]5[C@@]6(C)CCC(=O)C(C)(C)[C@@H]6CC[C@]54C)[C@@H]3C2)cc1 | > 100 µM | > 100 µM | 56 µM | 93% | 52 µM | 49 µM | 69 µM | 91 µM | > 100 µM | Activity [14]: Active; inhibition [15]: Active; inhibition [16]: Active; Activity [17]: Active
2 | COc1ccc(CCNC(=O)[C@@]2(C)CC[C@]3(C)CC[C@]4(C)C(=CC(=O)[C@@H]5[C@@]6(C)CC[C@H](O)C(C)(C)[C@@H]6CC[C@]54C)[C@@H]3C2)cc1OC | 52 µM | > 100 µM | 34 µM | 86% | 34 µM | 37 µM | 43 µM | 59 µM | 91 µM | Activity [22]: Active; Activity [23]: Active; inhibition [24]: Active; inhibition [25]: Active
3 | COC(=O)[C@@]1(C)CC[C@]2(C)CC[C@]3(C)C(=CC(=O)[C@@H]4[C@@]5(C)C=C(I)C(=O)C(C)(C)[C@@H]5CC[C@]43C)[C@@H]2C1 | 42 µM | 32 µM | 28 µM | 89% | 36 µM | 23 µM | 42 µM | 48 µM | 6 µM | inhibition [26]: Active; Activity [27]: Active; Activity [28]: Active; inhibition [29]: Active

Stronger by GI50 [2], values ahead:

Row | GI50 [2] | GI50 [4] | GI50 [5] | remaining at 168 h [6] | GI50 [9] | GI50 [10] | Structure (SMILES) | GI50 [3] | GI50 [8] | GI50 [13] | also measured
4 | 31 µM | 38 µM | 30 µM | 94% | 9 µM | 34 µM | CC1(C)[C@@H](O)CC[C@]2(C)[C@H]3C(=O)C=C4[C@@H]5C[C@@](C)(C(=O)NCCNC(=S)Nc6ccccc6)CC[C@]5(C)CC[C@@]4(C)[C@]3(C)CC[C@@H]12 | 29 µM | 8 µM | 25 µM | Activity [1]: Active; inhibition [7]: Active; inhibition [11]: Active; Activity [12]: Active
5 | 40 µM | > 100 µM | 38 µM | 94% | 43 µM | 31 µM | COc1ccc2[nH]cc(CCNC(=O)[C@@]3(C)CC[C@]4(C)CC[C@]5(C)C(=CC(=O)[C@@H]6[C@@]7(C)CC[C@H](O)C(C)(C)[C@@H]7CC[C@]65C)[C@@H]4C3)c2c1 | 75 µM | 57 µM | > 100 µM | inhibition [18]: Active; inhibition [19]: Active; Activity [20]: Active; Activity [21]: Active
